These results are taken from ChEMBL document CHEMBL5154946, “Optimization of Peptide Linker-Based Fluorescent Ligands for the Histamine H1 Receptor” (J Med Chem, 2022).

Molecules are shown by their SMILES. Activity calls are given as the source filed them. No cut-off for these calls is given here. Square brackets hold non-standard residues; d marks the D form. Peptide text beside a SMILES is read from it. * marks the point of attachment. X1 = O=C(COc1ccc(/C=C/C2=[N+]3C(=Cc4ccc(-c5cccs5)n4[B-]3(F)F)C=C2)cc1)*; Propanoyl(3-Pip(4-O-2-BnPh)) = O=C(CCN1CCC(Oc2ccccc2Cc2ccccc2)CC1)*; X3 = Cc1cc(C)n2c1C=C1C=CC(/C=C/c3ccc(OCC(=O)*)cc3)=[N+]1[B-]2(F)F; BODIPY(FL) = CC1=CC(C)=[N+]2C1=Cc1ccc(CCC(=O)*)n1[B-]2(F)F; X2 = O=C(CCC1=[N+]2C(=Cc3ccc(-c4cccs4)n3[B-]2(F)F)C=C1)*; βAla = NCCC(=O)O

Data set [1] has as its target T1, Histamine H1 receptor (Homo sapiens, UniProt P35367). Briefly: Binding affinity to human H1R expressed in CHO cells using Fluo-4AM as substrate incubated for 1 hrs by calcium mobilization assay based fluorometric analysis. The class given is cell-based. The conditions noted are these: filed as antagonist.
Data set [2] concerns the target T1, Histamine H1 receptor. Briefly: Binding affinity to human H1R expressed in CHO cells assessed as shift in histamine-mediated calcium response at 1 uM using Fluo-4AM as a substrate incubated for 1 hrs by calcium mobilization assay based fluorometric analysis. The class given is cell-based. The conditions noted are these: filed as antagonist.
Data set [3] has as its target Histamine H3 receptor (Homo sapiens) (UniProt Q9Y5N1). The data set is described as follows: Binding affinity to NLuc-tagged human H3R expressed in HEK293T cell homogenates at 1 uM using NanoGlo as substrate preincubated for 2 hrs followed by substrate addition measured after 5 min in presence of clobenpropit by NanoBRET saturation binding assay. Conditions: filed as antagonist, time 125.0 min.

The target in data set [4] is Histamine H4 receptor (Homo sapiens) (UniProt Q9H3N8). Briefly: Binding affinity to NLuc-tagged human H4R expressed in HEK293T cell homogenates at 1 uM using NanoGlo as substrate preincubated for 2 hrs followed by substrate addition measured after 5 min in presence of clobenpropit by NanoBRET saturation binding assay. Conditions: filed as antagonist, time 125.0 min.

In data set [5] the target is T1, Histamine H1 receptor. Briefly: Binding affinity to human H1R expressed in CHO cells using Fluo-4AM as a substrate incubated for 45 mins by calcium mobilization assay based fluorometric analysis. The conditions noted are these: filed as antagonist. The class given is cell-based.
Data set [6] has as its target T1, Histamine H1 receptor. Briefly: Binding affinity to NLuc-tagged human H1R expressed in HEK293T cells at assessed as ratio of association rate constant to dissociation rate constant by NanoBRET binding assay. In kind it is cell-based. Conditions: filed as antagonist. Summed up: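 Real-time NanoBRET association kinetics on Nluc-H1R HEK293T cells. Several fluorescent ligand concentrations were tested, with BRET read every min for 90 min at room temperature. pKD was derived from kon/koff. Means ± SEM from 4–5 experiments in triplicate.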

Data set [7] addresses T1, Histamine H1 receptor. Briefly: Binding affinity to NLuc-tagged human H1R expressed in HEK293T cells assessed as association rate constant (kon) using furimazine as substrate measured after 90 mins by NanoBRET binding assay. In kind it is cell-based. Conditions: filed as antagonist. Put shortly: (§1)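 Live HEK293T cells expressing Nluc-tagged human H1R; fluorescent ligand added at several concentrations and BRET read in real time every min for 90 min at room temperature. kon and koff obtained from association kinetics; mean residence time taken as 1/koff. Values are means ± SEM of 4–5 separate experiments, each in triplicate.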

Data set [8] addresses T1, Histamine H1 receptor. The data set is described as follows: Binding affinity to NLuc-tagged human H1R expressed in HEK293T cells assessed as dissociation rate constant (koff) using furimazine as substrate measured after 90 mins by NanoBRET binding assay. The class given is cell-based. The conditions noted are these: filed as antagonist. Put shortly: as §1
Data set [9] addresses T1, Histamine H1 receptor. The data set is described as follows: Displacement of VUF13816-based fluorescent ligand 1 from Nluc-tagged human H1R expressed in HEK293T cells assessed as fold change incubated for 2 hrs by NanoBRET competition binding assay. Conditions: filed as antagonist.
Data set [10] addresses T1, Histamine H1 receptor. The data set is described as follows: Displacement of VUF13816-based fluorescent ligand 1 from Nluc-tagged human H1R expressed in HEK293T cells incubated for 2 hrs by NanoBRET competition binding assay.
Data set [11] can be described thus: Drug localization in plasma membrane of chinese hamster CHO cells expressing YFP-tagged H1R at 1 to 25 nM incubated for 30 min by confocal microscopy. The class given is ADME, cell membranes, Cricetulus griseus. The conditions noted are these: 0.5 h, 0.025 µM, dose 1-25 nM. Summed up: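 CHO cells expressing YFP-tagged H1R were incubated for 30 min at 37 °C with fluorescent ligand at 1, 5, 10 or 25 nM, with or without 10 μM mepyramine pretreatment to define nonspecific binding. Plasma membrane versus intracellular localization was judged by confocal imaging in red and green channels. Three independent experiments.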

T1 sequence (P35367 whole entry): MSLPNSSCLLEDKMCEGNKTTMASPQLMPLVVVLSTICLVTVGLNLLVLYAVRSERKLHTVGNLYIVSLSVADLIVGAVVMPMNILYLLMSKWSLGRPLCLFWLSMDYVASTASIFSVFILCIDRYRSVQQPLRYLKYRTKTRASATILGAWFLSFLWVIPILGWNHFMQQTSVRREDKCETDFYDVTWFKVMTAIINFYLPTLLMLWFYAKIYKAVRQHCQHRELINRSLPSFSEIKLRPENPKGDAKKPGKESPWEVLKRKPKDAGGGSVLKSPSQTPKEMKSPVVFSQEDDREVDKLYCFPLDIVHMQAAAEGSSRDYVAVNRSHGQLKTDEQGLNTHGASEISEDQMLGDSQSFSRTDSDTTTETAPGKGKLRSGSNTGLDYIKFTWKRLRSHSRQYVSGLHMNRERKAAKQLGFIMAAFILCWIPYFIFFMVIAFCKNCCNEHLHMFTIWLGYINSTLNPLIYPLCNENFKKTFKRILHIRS
Sequence of Histamine H4 receptor (Homo sapiens) (Q9H3N8 whole entry): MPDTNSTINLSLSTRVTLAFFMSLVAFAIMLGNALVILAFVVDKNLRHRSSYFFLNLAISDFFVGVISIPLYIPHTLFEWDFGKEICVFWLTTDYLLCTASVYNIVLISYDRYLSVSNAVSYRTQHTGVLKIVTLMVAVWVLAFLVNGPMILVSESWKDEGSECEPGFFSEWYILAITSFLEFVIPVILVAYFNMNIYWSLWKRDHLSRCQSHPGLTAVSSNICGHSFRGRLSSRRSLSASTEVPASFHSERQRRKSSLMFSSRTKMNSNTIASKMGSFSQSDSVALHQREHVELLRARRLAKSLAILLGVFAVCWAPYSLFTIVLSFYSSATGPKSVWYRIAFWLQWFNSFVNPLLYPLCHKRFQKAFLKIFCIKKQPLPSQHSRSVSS
Sequence of Histamine H3 receptor (Homo sapiens) (Q9Y5N1 whole entry): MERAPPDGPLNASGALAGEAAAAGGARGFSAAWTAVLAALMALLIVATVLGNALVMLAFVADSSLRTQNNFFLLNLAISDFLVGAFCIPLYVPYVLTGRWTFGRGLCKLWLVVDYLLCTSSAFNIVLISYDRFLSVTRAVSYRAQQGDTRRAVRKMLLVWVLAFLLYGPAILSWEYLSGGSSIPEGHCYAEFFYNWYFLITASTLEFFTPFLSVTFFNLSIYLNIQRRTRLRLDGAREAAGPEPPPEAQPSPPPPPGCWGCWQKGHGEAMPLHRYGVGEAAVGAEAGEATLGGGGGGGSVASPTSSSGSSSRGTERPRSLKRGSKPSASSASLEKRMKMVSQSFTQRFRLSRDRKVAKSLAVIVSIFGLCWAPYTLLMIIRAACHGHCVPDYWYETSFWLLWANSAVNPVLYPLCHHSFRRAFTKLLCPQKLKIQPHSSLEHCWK

As to `CC(C)[C@H](NC(=O)CCN1CCC(Oc2ccccc2Cc2ccccc2)CC1)C(=O)N[C@@H](CO)C(=O)N[C@@H](CC(N)=O)C(=O)NCCC(=O)N[C@@H](CCCCNC(=O)CCCCC[N+]1=C(/C=C/C=C/C=C2/N(C)c3ccc(S(=O)(=O)[O-])cc3C2(C)C)C(C)(C)c2cc(S(=O)(=O)O)ccc21)C(N)=O`, the pKb in data set [1] turned out to be 5.33. Besides, in data set [2], the outcome was Active.
The matching figures for `C[C@H](NC(=O)[C@H](C)NC(=O)[C@H](Cc1ccccc1)NC(=O)CCN1CCC(Oc2ccccc2Cc2ccccc2)CC1)C(=O)NCCC(=O)N[C@@H](CCCCNC(=O)CCCCC[N+]1=C(/C=C/C=C/C=C2/N(C)c3ccc(S(=O)(=O)[O-])cc3C2(C)C)C(C)(C)c2cc(S(=O)(=O)O)ccc21)C(N)=O`: 6.09 and “Active”.
Consider `N=C(NCc1ccc(Cl)cc1)SCCCc1c[nH]cn1`, for which the outcome in data set [3] and in data set [4] was Active.
Consider `C[C@@H](NC(=O)CCN1CCC(Oc2ccccc2Cc2ccccc2)CC1)C(=O)N[C@H](C)C(=O)N[C@H](C)C(=O)NCCNC(=O)CCCCCNC(=O)COc1ccc(/C=C/C2=[N+]3C(=Cc4ccc(-c5cccs5)n4[B-]3(F)F)C=C2)cc1` (stereo in doubt), for which, in [5], the pKb was found to be 8.6.
Turning to `Cc1cc(C)n2c1C=C1C=CC(CCC(=O)NCCCC[C@H](NC(=O)CCNC(=O)[C@H](C)NC(=O)[C@H](C)NC(=O)[C@H](Cc3ccccc3)NC(=O)CCN3CCC(Oc4ccccc4Cc4ccccc4)CC3)C(N)=O)=[N+]1[B-]2(F)F` ({Propanoyl(3-Pip(4-O-2-BnPh))}-FAA[βAla]K(BODIPY(FL))-NH2), in data set [1], the pKb came to 7.46. For the same compound, the result in [2] was Active.
Consider `C[C@H](NC(=O)[C@H](C)NC(=O)[C@H](Cc1ccccc1)NC(=O)CCN1CCC(Oc2ccccc2Cc2ccccc2)CC1)C(=O)NCCC(=O)N[C@@H](CCCCNC(=O)COc1ccc(/C=C/C2=[N+]3C(=Cc4ccc(-c5cccs5)n4[B-]3(F)F)C=C2)cc1)C(N)=O` ({Propanoyl(3-Pip(4-O-2-BnPh))}-FAA[βAla]K(X1)-NH2), for which the pKd in data set [6] stood at 7.64. For the same compound, the pKb in data set [1] amounted to 8.59. For the same compound, the K in [7] is 0.686 10^6/M/min; in data set [8] it was 0.014 min⁻¹. Further, the outcome in data set [2] was Active.
Consider `C[C@H](NC(=O)[C@H](C)NC(=O)[C@H](Cc1ccccc1)NC(=O)CCN1CCC(Oc2ccccc2Cc2ccccc2)CC1)C(=O)NCCC(=O)N[C@@H](CCCCNC(=O)CCC1=[N+]2C(=Cc3ccc(-c4cccs4)n3[B-]2(F)F)C=C1)C(N)=O` ({Propanoyl(3-Pip(4-O-2-BnPh))}-FAA[βAla]K(X2)-NH2), for which the pKb in [1] amounted to 6.44. Moreover, the outcome in data set [2] was Active.
On to `Cc1cc(C)n2c1C=C1C=CC(/C=C/c3ccc(OCC(=O)NCCCC[C@H](NC(=O)CCNC(=O)[C@H](C)NC(=O)[C@H](C)NC(=O)[C@H](Cc4ccccc4)NC(=O)CCN4CCC(Oc5ccccc5Cc5ccccc5)CC4)C(N)=O)cc3)=[N+]1[B-]2(F)F` ({Propanoyl(3-Pip(4-O-2-BnPh))}-FAA[βAla]K(X3)-NH2), for which, in data set [1], the pKb came to 6.99. Moreover, the result in data set [2] was Active.
Take `CC(C)[C@H](NC(=O)CCN1CCC(Oc2ccccc2Cc2ccccc2)CC1)C(=O)N[C@@H](C)C(=O)N[C@@H](C)C(=O)N[C@H](Cc1ccccc1)C(N)=O` ({Propanoyl(3-Pip(4-O-2-BnPh))}-VAA[dF]-NH2): the fold change (FC) in data set [9] worked out at 2.
Take `CC(C)[C@H](NC(=O)CCN1CCC(Oc2ccccc2Cc2ccccc2)CC1)C(=O)N[C@@H](CO)C(=O)N[C@@H](C)C(=O)N[C@H](Cc1ccccc1)C(N)=O` ({Propanoyl(3-Pip(4-O-2-BnPh))}-VSA[dF]-NH2): in data set [9], the fold change (FC) amounted to 2.
In turn, `CC(C)[C@H](NC(=O)CCN1CCC(Oc2ccccc2Cc2ccccc2)CC1)C(=O)N[C@@H](CO)C(=O)N[C@@H](CC(N)=O)C(=O)N[C@@H](Cc1ccccc1)C(N)=O` ({Propanoyl(3-Pip(4-O-2-BnPh))}-VSNF-NH2) displayed a Ki in [10] of 89 nM.
For the compound `Cc1cc(C)n2c1C=C1C=CC(CCC(=O)NCCCC[C@H](NC(=O)CCNC(=O)[C@H](CC(N)=O)NC(=O)[C@H](CO)NC(=O)[C@@H](NC(=O)CCN3CCC(Oc4ccccc4Cc4ccccc4)CC3)C(C)C)C(N)=O)=[N+]1[B-]2(F)F` ({Propanoyl(3-Pip(4-O-2-BnPh))}-VSN[βAla]K(BODIPY(FL))-NH2), the pKb in data set [1] worked out at 6.95. Also, the result in [2] was Active.
On to `CC(C)[C@H](NC(=O)CCN1CCC(Oc2ccccc2Cc2ccccc2)CC1)C(=O)N[C@@H](CO)C(=O)N[C@@H](CC(N)=O)C(=O)NCCC(=O)N[C@@H](CCCCNC(=O)COc1ccc(/C=C/C2=[N+]3C(=Cc4ccc(-c5cccs5)n4[B-]3(F)F)C=C2)cc1)C(N)=O` ({Propanoyl(3-Pip(4-O-2-BnPh))}-VSN[βAla]K(X1)-NH2), for which the pKd in data set [6] was 7.74. Moreover, in data set [1], the pKb is 8.56. The Drug uptake result in data set [11] is recorded as “Active”. Besides, the figures for the K in [7] and in data set [8] were 0.839 10^6/M/min and 0.014 min⁻¹, respectively. For the same compound, in [2], the outcome was Active.
For the compound `CC(C)[C@H](NC(=O)CCN1CCC(Oc2ccccc2Cc2ccccc2)CC1)C(=O)N[C@@H](CO)C(=O)N[C@@H](CC(N)=O)C(=O)NCCC(=O)N[C@@H](CCCCNC(=O)CCC1=[N+]2C(=Cc3ccc(-c4cccs4)n3[B-]2(F)F)C=C1)C(N)=O` ({Propanoyl(3-Pip(4-O-2-BnPh))}-VSN[βAla]K(X2)-NH2), the pKb in [1] stood at 6.52. Moreover, the result in data set [2] was Active.
Turning to `Cc1cc(C)n2c1C=C1C=CC(/C=C/c3ccc(OCC(=O)NCCCC[C@H](NC(=O)CCNC(=O)[C@H](CC(N)=O)NC(=O)[C@H](CO)NC(=O)[C@@H](NC(=O)CCN4CCC(Oc5ccccc5Cc5ccccc5)CC4)C(C)C)C(N)=O)cc3)=[N+]1[B-]2(F)F` ({Propanoyl(3-Pip(4-O-2-BnPh))}-VSN[βAla]K(X3)-NH2), the pKb in [1] worked out at 6.96. Moreover, the outcome in data set [2] was Active.
`CC(C)[C@H](NC(=O)CCN1CCC(Oc2ccccc2Cc2ccccc2)CC1)C(=O)N[C@@H](CO)C(=O)N[C@@H](CO)C(=O)N[C@H](Cc1ccccc1)C(N)=O` ({Propanoyl(3-Pip(4-O-2-BnPh))}-VSS[dF]-NH2): the fold change (FC) in [9] worked out at 2.
Take `CC(C)[C@H](NC(=O)CCN1CCC(Oc2ccccc2Cc2ccccc2)CC1)C(=O)N[C@@H](CO)C(=O)N[C@@H](Cc1ccc(O)cc1)C(=O)N[C@@H](Cc1ccccc1)C(N)=O` ({Propanoyl(3-Pip(4-O-2-BnPh))}-VSYF-NH2): the affinity in data set [10] corresponds to a Ki of 437 nM. In other words, the sub-micromolar range.
For `CC(C)[C@H](NC(=O)CCN1CCC(Oc2ccccc2Cc2ccccc2)CC1)C(=O)N[C@@H](CO)C(=O)N[C@@H](Cc1ccc(O)cc1)C(=O)N[C@H](Cc1ccccc1)C(N)=O` ({Propanoyl(3-Pip(4-O-2-BnPh))}-VSY[dF]-NH2), the fold change (FC) in [9] stood at 2.
